# Hits are enriched below; roughly 3.7% of the tested compounds scored in any of these assays.
# aDG glyco act: alpha-DG glycosylation activation | Pro5-aDG cells, alpha-DG glycosylation AlphaScreen (IIH6); 0% Pro5, 100% B10-LARGE cell signal | activation, % at 10 µM | hit rate 0.22% among 360,000 | AID 624168;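 active = activation of at least 8% versus controls, or a plate z-score of at least 8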;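 note: Pro5 are CHO cells carrying HIG-tagged alpha-DG that lacks glycosylation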
# proCasp3 act: procaspase-3 (human) activation | activation, % at 8.5 µM | P42574 | recombinant procaspase-3 D3A, Ac-DEVD-pNA absorbance 405 nm | hit rate 0.11% among 330,000;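 active = activation above the mean of all tested compounds plus 3 SD, cut at about 21% in these data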;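 note: 0% = DMSO alone and 100% = DMSO wells spiked with extra 5 µM PC-3 D3A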
# Target sequence (P42574 whole entry D9A/D28A/D175A): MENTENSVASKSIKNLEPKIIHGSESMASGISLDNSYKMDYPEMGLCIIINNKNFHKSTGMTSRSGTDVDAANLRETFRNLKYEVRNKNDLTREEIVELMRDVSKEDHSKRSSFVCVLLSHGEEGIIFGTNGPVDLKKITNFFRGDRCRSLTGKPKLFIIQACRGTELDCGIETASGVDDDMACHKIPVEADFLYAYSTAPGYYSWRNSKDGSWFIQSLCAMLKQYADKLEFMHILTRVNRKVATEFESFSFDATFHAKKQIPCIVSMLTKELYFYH
#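 Assay system: Autoprocessing-dead procaspase-3 D3A mutant enzyme; also added: Ac-DEVD-pNA; doses: one concentration, 8.5 µM nominal, 0.8% DMSO; times: 1 h compound preincubation, 2 h substrate hydrolysis at 25 °C; technique: 405 nm absorbance of p-nitroaniline, reads at 0 and 120 min; measure: % activation between DMSO and enzyme-spiked controls; repeats: single replicate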
# proCasp7 act: activates human procaspase-7, counter-screen for procaspase-3 activators. P55210. recombinant procaspase-7, Ac-DEVD-pNA absorbance 405 nm; D23A/D198A/D206A triple mutant, cannot self-cleave; scale: DMSO 0, 5 µM enzyme 100. activation, % at 8.5 µM. hit rate 0.093% among 330,000. AID 463210;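 active = percent activation above the screen-wide mean plus 3 SD, cut at about 25% in these data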
# Target sequence (P55210 whole entry D23A/D198A/D206A): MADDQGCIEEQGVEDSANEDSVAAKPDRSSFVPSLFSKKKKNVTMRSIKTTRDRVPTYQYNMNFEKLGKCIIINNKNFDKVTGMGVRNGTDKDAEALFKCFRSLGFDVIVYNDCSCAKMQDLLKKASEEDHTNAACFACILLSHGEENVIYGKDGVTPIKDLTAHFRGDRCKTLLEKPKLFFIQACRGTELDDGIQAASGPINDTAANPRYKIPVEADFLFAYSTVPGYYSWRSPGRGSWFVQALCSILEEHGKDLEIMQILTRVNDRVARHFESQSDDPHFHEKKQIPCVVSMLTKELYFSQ
#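 Test system: Procaspase-7 triple mutant (PC-7 D3A). Also added: Ac-DEVD-pNA substrate, 400 µM as added. Schedule: 1 h enzyme–compound preincubation and 2 h substrate reaction, both 25 °C. Signal: p-Nitroaniline absorbance at 405 nm, read at 0 and 120 min. Control set: low DMSO alone, high DMSO plus 5 µM PC-7.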
# MPTP block: permeability transition pore inhibition | isolated mouse mitochondria, Ca2+ swelling absorbance, 30 min | inhibition, % at 10 µM | hit rate 1.4% among 360,000 | AID 602449;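 active = inhibition of 50% or more, scaled per plate between neutral and stimulator controls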;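 note: 0% = DMSO wells given calcium and 100% = 1 mM EGTA wells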
# NR3A LBD binder: NR3A (human) ligand-binding domain modulation. Tm shift relative to glycine control, % at 25 µM. hit rate 2.5% among 340,000. NR3A LBD differential scanning fluorimetry, Tm shift; 0% = protein alone, 100% = glycine-bound protein;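 active = melting temperature shift of at least 10% of the positive control shift, at one fixed dose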
# * marks the source's active call; other numbers are inactive results; . = not tested or not shown.
SMILES,aDG glyco act,proCasp3 act,proCasp7 act,MPTP block,NR3A LBD binder
CCOC(=O)C1=C(C)Nc2sc(C(=O)c3ccc(F)cc3)c(N)c2C1c1ccc(C(=O)OC)cc1 (configuration not stated),0.8,-20.6,-25.4,6.3,13.1*
COc1ccc(NC(=O)C(CCSC)NC(N)=O)cc1Cl (configuration not stated),-0.2,-6.8,7.4,4.0,-0.9
c1ccc(C(c2ccccc2)c2nc(-c3cccnc3)no2)cc1,0.0,-4.2,2.5,0.3,15.7*
Cc1c(O)ccc(/C=N/Nc2nc(-c3cccnc3)nc3ccccc23)c1O,-0.3,-36.3,-6.2,9.6,28.8*
Cc1nc(Nc2ccc(O)cc2)c2c3c(sc2n1)CCCC3,0.1,11.5,-0.8,0.3,-0.7
O=C(O)Cn1nc(C(F)(F)F)c2c1CCC2,-0.2,-0.7,-2.4,-0.6,-5.0
Cc1noc(C)c1NC(=O)Nc1ccc2c(c1)C(=O)N([C@H](C)CO)C[C@H](C)[C@@H](CN(C)S(=O)(=O)c1cccs1)O2,-0.3,0.4,-0.1,-1.5,-1.5
Cc1cc(NC(=O)/C=C/c2ccc(F)cc2)n(-c2nc3ccccc3[nH]2)n1,-0.4,-6.2,4.5,-0.7,12.2*
CCc1cccc(NC(=O)CCNS(=O)(=O)c2ccc3c(c2)oc(=O)n3C)c1,-0.1,11.2,3.8,-1.0,3.2
CC1(C(=O)NS(=O)(=O)c2ccccc2C(F)(F)F)CCN1C(=O)CCc1cccs1 (configuration not stated),0.0,.,.,-1.8,.
COc1ccc(N2CSC3=C(C#N)C(c4cccs4)CC(=O)N3C2)cc1 (configuration not stated),-0.2,-6.6,-20.3,2.0,18.6*
COc1ccc(OC)c(/C=C2\SC(=S)N(Cc3cccnc3)C2=O)c1,0.2,-1.5,3.6,4.0,-5.3
Cn1c(=O)c2c(ncn2CC(=O)OCCCC(=O)c2ccc(Br)cc2)n(C)c1=O,2.3,8.9,-8.0,32.6,17.7*
COc1ccccc1OCC(=O)N1CCN(C(=O)c2ccco2)CC1,0.0,-0.6,1.1,0.5,10.2*
COc1cccc(NC(=O)Nc2cccc(C(=O)O)c2)c1,-0.2,-6.3,7.8,-1.5,4.0
C[C@H]1CN(S(=O)C(C)(C)C)[C@H](CCO)/C1=C\c1ccccc1 (some centres not stated),-0.3,.,.,-0.6,2.5
Cc1sc(NC(=O)c2cccs2)nc1-c1ccccc1,0.8,3.6,0.3,-0.1,-9.3
COC(=O)CCC1(C(N)=O)CCC(=O)c2ccccc21 (configuration not stated),0.2,.,.,-0.1,12.6*
COC(=O)c1ccc(N=NN2CCCCCC2)cc1,0.0,3.5,-0.4,0.2,17.5*
C[C@@H]1CN([C@H](C)CO)C(=O)c2cc(C3=CCCCC3)cnc2O[C@@H]1CN(C)Cc1ccccc1C(=O)O,-0.1,.,.,-1.7,.
COc1cccc(CNC(=O)C2CCN(S(=O)(=O)N3CCCCC3)CC2)c1,-0.1,5.3,-1.0,-0.3,12.7*
Cc1ccc(-c2[nH]nc3c2C(c2ccsc2)C(C#N)=C(N)O3)cc1 (configuration not stated),0.3,3.9,-6.1,6.8,12.5*
CCOC(=O)[C@]12Cc3c(cc(OC)c(OC)c3OC)[C@H]1N(C1CCCCC1)C(=O)c1cc(OC)ccc12,-0.5,.,.,-1.6,.
O=C(O)CC/C(=C\c1ccc(Cl)c([N+](=O)[O-])c1)c1nc2ccccc2s1,-0.2,1.3,6.5,1.6,29.9*
O=C(Nc1ccc(O)cc1)c1ccccc1OCc1ccccc1,-0.1,.,.,-0.2,-1.4
SMILES,aDG glyco act,proCasp3 act,proCasp7 act,MPTP block,NR3A LBD binder
c1ccc2nc(N3CCCC3)c(N3CCCC3)nc2c1,0.0,1.9,7.2,0.8,11.2*
N#CCC(=O)Nc1ccc(C(=O)OC(C(=O)Nc2ccc([N+](=O)[O-])cc2Br)c2ccccc2)cc1 (configuration not stated),-0.3,.,.,3.7,12.0*
N#C/C(=C\c1cccs1)c1nc2ccccc2[nH]1,0.3,-2.6,-2.8,2.7,22.1*
COC(=O)c1ccc(COc2ccccc2/C=C(\C#N)C(=O)Nc2c(C)cc(C)cc2C)cc1,0.0,8.7,-1.7,-0.3,17.1*
COc1ccc(/C=N/NC(=O)CCCOc2ccc(Cl)cc2Cl)cc1,-0.2,-4.1,-17.4,3.4,16.1*
Cc1ccc(NC(=O)CSc2nc3ccc(Nc4nc(N5CCOCC5)nc(N5CCOCC5)n4)cc3s2)cc1,-0.6,.,.,0.5,15.4*
COc1cc(C(=O)Nc2ccc(-c3nc4cc(C)ccc4o3)c(O)c2)cc(OC)c1OC,0.4,-8.6,-5.4,8.9,35.4*
Oc1ccc(/C=C/c2ccc3cccc(O)c3n2)cc1Br,0.3,0.7,2.3,5.0,29.8*
O=[N+]([O-])c1ccc(CSc2ccc(S(=O)(=O)N3CCCCCC3)cn2)cc1,-0.3,.,.,0.0,1.7
Cc1c(C(=O)Nc2ccc3oc(-c4cccnc4)nc3c2)oc2ccccc12,0.3,5.4,12.2,7.8,16.0*
CCCCNC(=O)c1nc(C2CCN(S(=O)(=O)c3ccc(F)c(F)c3)CC2)oc1-c1ccccc1,-0.3,.,.,-0.5,.
CCCCn1c(N)c(N(CCOC)C(=O)c2cc(S(=O)(=O)N3CCOCC3)ccc2Cl)c(=O)[nH]c1=O,0.0,.,.,-0.7,1.7
Cc1cc2n(n1)C(c1cn(-c3ccccc3)nc1C)Nc1ccccc1-2 (configuration not stated),0.5,1.8,3.8,-0.1,3.8
CNC(=S)N(C)/N=C1/C(=O)N(Cc2c(Cl)cccc2Cl)c2ccccc21,0.9,-14.9,-13.4,-1.1,-0.8
CCn1nc(C(=O)NNS(=O)(=O)c2ccc(C)cc2)c2ccccc2c1=O,0.0,-1.9,4.7,0.3,-1.0
COC(=O)c1ccc(CN2CCCC(C(=O)c3ccccc3OC)C2)cc1 (configuration not stated),-0.1,11.8,-6.1,-1.0,-2.0
O=C(Nc1ccc(-c2nc3ccc(NC(=O)c4cccs4)cc3[nH]2)cc1)c1cccs1,0.3,-0.6,5.7,3.0,30.4*
COc1ccc(-c2cc(-c3nnc(COC(=O)C4CC4)o3)c3ccccc3n2)cc1OC,-0.5,-5.2,3.7,-0.7,-1.0
COc1cccc(NC(=O)CN(C)C(=O)c2cccnc2Nc2cccc(C(F)(F)F)c2)c1,0.0,-0.8,13.2,1.6,35.4*
O=C(Nc1ccc2nc(-c3cccs3)[nH]c2c1)c1ccco1,0.1,4.0,-2.2,7.7,13.6*
CCN(CC)S(=O)(=O)c1ccc(C)c(N=C=S)c1,0.7,11.7,6.0,0.1,0.7
Cc1ccc(NC(=O)CN(C)C(=O)/C=C/c2ccc3c(c2)OCO3)cc1,0.1,5.0,6.0,-0.5,3.0
Oc1ccc(-c2csc(Nc3cccc4ccccc34)n2)cc1O,-0.5,-15.0,-29.6,6.0,7.1
Cc1ccc(-c2nc3cccnc3o2)cc1NC(=O)COc1ccc(Cl)cc1C,-0.4,11.2,-0.2,2.2,-1.7
COc1ccc2cc(C(=O)Nc3ccccc3)sc(=O)c2c1OC,-0.1,-8.6,-1.6,1.6,21.9*
Cc1cccc(C)c1C(O)c1ncc(-c2cccc3ccccc23)[nH]1 (configuration not stated),0.0,.,.,-0.3,.
CC(C)C[C@H]1CN(CCCC[C@H]2CNC(=O)C(=O)N2CCC2CCCCC2)C(=O)C(=O)N1CC1CCCCC1,0.4,.,.,-5.5,.
O=C(Nc1ccc(O)cc1)c1ccc(NC(=O)c2cccs2)cc1,0.2,6.0,-4.7,-0.8,27.9*
CC(=O)NC(c1ccc(F)c(F)c1)c1nc(-c2ccc(C)c(C)c2)cs1 (configuration not stated),-0.3,.,.,0.3,.
O=C(Nc1ccc(S(=O)(=O)N2CCCC2)cc1)c1cccc(OC(F)F)c1,0.1,5.3,-2.0,0.2,19.2*
